From PubChem BioAssay
Active and inactive are the calls of the source.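 Rule for the calls, unless noted: active = GFP response above 150% of the DMSO level; inconclusive = fewer than 70 events counted for a yeast strain; inactive = the rest.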

Key:
[1] = RPL19A-GFP modulators, yeast TOR pathway, confirmation, cell-based, S. cerevisiae, flow cytometry, cherry picks, mother/daughter gates (AID 2270;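 active = GFP response below 50% of the DMSO control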); settings: S. cerevisiae RPL19A-GFP strain, 3 h, at 10 µM, stronger effect = lower value, 100 = same GFP as DMSO wells
[2] = LAP4-GFP expression modulators in yeast, confirmation, cell-based, cherry picks, flow cytometry, mother/daughter gates (AID 2271;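 active = GFP response above 150% of the DMSO control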;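 note: ratio of sample to DMSO plate mean so 100% equals DMSO level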); settings: S. cerevisiae LAP4-GFP strain, 3 h, at 10 µM, stronger effect = higher value, 100 means same as DMSO control
How it was run: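 System: GFP-fusion yeast strain; Incubation: compound exposure 3 h at 30 °C, end-over-end rotation; Measured by: GFP by flow cytometry; Read-out: median GFP fluorescence as percent of plate-mean DMSO wells; Medium: synthetic complete (SC) yeast growth medium; Compound: single test-compound dose, 10 µM final; Benchmarks: DMSO-only negative wells, rapamycin 400 ng/mL positive wells.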

[3] = modulators of MEP2-GFP levels in yeast, confirmation, S. cerevisiae, flow cytometry GFP, cherry picks (AID 2272;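 active = GFP response above 150% of the DMSO control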;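 note: ratio of well signal to plate DMSO mean so 100% equals DMSO level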); settings: S. cerevisiae MEP2-GFP strain, 3 h, at 10 µM, stronger effect = higher value
[4] = AGP1-GFP expression modulators, hit retest, confirmation, cell-based, flow cytometry, S. cerevisiae, cherry picks (AID 2273);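 note: median GFP channel fluorescence over the whole cell population gate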; settings: S. cerevisiae AGP1-GFP strain, 3 h, at 10 µM
[5] = modulators of CIT2-GFP expression in yeast, confirmation, S. cerevisiae, GFP fusion, cherry picks, mother/daughter gates (AID 2274); settings: S. cerevisiae CIT2-GFP strain, flow cytometry, 3 h, at 10 µM, stronger effect = higher value
[6] = measured here: daughter cell gate
[7] = measured here: mother cell gate
[8] = measured here: daughter cell gate response
[9] = measured here: mother cell gate response

CC1(C)CCN2CCC(C)(C)c3c(O)ccc1c32
GFP response vs DMSO [1]: 105% (inactive) | GFP response vs DMSO [1, 6]: 105% | GFP response vs DMSO [1, 7]: 107% | GFP response relative to DMSO [2]: 115% (inactive) | GFP response relative to DMSO [2, 8]: 123% | GFP response relative to DMSO [2, 9]: 115% | GFP response vs DMSO [3]: 139% (inactive) | GFP response, % of DMSO [4]: 101% (inactive) | GFP response, % of DMSO [5]: 121% (inactive) | GFP response, % of DMSO [5, 6]: 123% | GFP response, % of DMSO [5, 7]: 119%

CCCS(=O)(=O)N1CCC(C(=O)c2cccc(C(F)(F)F)c2)CC1
GFP response vs DMSO [1]: 98.8% (inactive) | GFP response vs DMSO [1, 6]: 97% | GFP response vs DMSO [1, 7]: 98.2% | GFP response relative to DMSO [2]: 101% (inactive) | GFP response relative to DMSO [2, 8]: 98.7% | GFP response relative to DMSO [2, 9]: 102% | GFP response vs DMSO [3]: 100% (inactive) | GFP response, % of DMSO [4]: 97.8% (inactive) | GFP response, % of DMSO [5]: 91.3% (inactive) | GFP response, % of DMSO [5, 6]: 93.2% | GFP response, % of DMSO [5, 7]: 89.1%

O=C(NCC(=O)N1CCCC1)c1cccs1
GFP response vs DMSO [1]: 99.8% (inactive) | GFP response vs DMSO [1, 6]: 99.6% | GFP response vs DMSO [1, 7]: 100% | GFP response relative to DMSO [2]: 99.2% (inactive) | GFP response relative to DMSO [2, 8]: 97.6% | GFP response relative to DMSO [2, 9]: 98.3% | GFP response vs DMSO [3]: 100% (inactive) | GFP response, % of DMSO [4]: 97.2% (inactive) | GFP response, % of DMSO [5]: 104% (inactive) | GFP response, % of DMSO [5, 6]: 105% | GFP response, % of DMSO [5, 7]: 104%

Cc1c(NC(=O)Nc2ccc3c(c2)OCO3)c(=O)n(-c2ccccc2)n1C
GFP response vs DMSO [1]: 99.3% (inactive) | GFP response vs DMSO [1, 6]: 99.1% | GFP response vs DMSO [1, 7]: 99% | GFP response relative to DMSO [2]: 96.5% (inactive) | GFP response relative to DMSO [2, 8]: 96.5% | GFP response relative to DMSO [2, 9]: 93.6% | GFP response vs DMSO [3]: 99.5% (inactive) | GFP response, % of DMSO [4]: 96.7% (inactive) | GFP response, % of DMSO [5]: 96.4% (inactive) | GFP response, % of DMSO [5, 6]: 100% | GFP response, % of DMSO [5, 7]: 95.6%

CCc1nnc(NC(=O)c2ccc(S(=O)(=O)N3CCCC(C)C3)cc2)o1 (stereo unspecified)
GFP response vs DMSO [1]: 101% (inactive) | GFP response vs DMSO [1, 6]: 99.1% | GFP response vs DMSO [1, 7]: 98.5% | GFP response relative to DMSO [2]: 98.2% (inactive) | GFP response relative to DMSO [2, 8]: 97.5% | GFP response relative to DMSO [2, 9]: 100% | GFP response vs DMSO [3]: 101% (inactive) | GFP response, % of DMSO [4]: 105% (inactive) | GFP response, % of DMSO [5]: 102% (inactive) | GFP response, % of DMSO [5, 6]: 105% | GFP response, % of DMSO [5, 7]: 99.3%

O=c1[nH]c(CN2CCCCC2)nc2c1C1(CCCCC1)Cc1ccccc1-2
GFP response vs DMSO [1]: 100% (inactive) | GFP response vs DMSO [1, 6]: 100% | GFP response vs DMSO [1, 7]: 100% | GFP response relative to DMSO [2]: 98.7% (inactive) | GFP response relative to DMSO [2, 8]: 98.7% | GFP response relative to DMSO [2, 9]: 101% | GFP response vs DMSO [3]: 100% (inactive) | GFP response, % of DMSO [4]: 99.2% (inactive) | GFP response, % of DMSO [5]: 99.1% (inactive) | GFP response, % of DMSO [5, 6]: 96.5% | GFP response, % of DMSO [5, 7]: 98.7%

O=C(Cc1ccc(Cl)cc1)NNC(=S)NC(=O)c1cccs1
GFP response vs DMSO [1]: 104% (inactive) | GFP response vs DMSO [1, 6]: 104% | GFP response vs DMSO [1, 7]: 104% | GFP response relative to DMSO [2]: 150% (active) | GFP response relative to DMSO [2, 8]: 151% | GFP response relative to DMSO [2, 9]: 151% | GFP response vs DMSO [3]: 114% (inactive) | GFP response, % of DMSO [4]: 102% (inactive) | GFP response, % of DMSO [5]: 109% (inactive) | GFP response, % of DMSO [5, 6]: 115% | GFP response, % of DMSO [5, 7]: 104%

COC(=O)c1ccc(CS(=O)(=O)c2ccc(F)cc2)o1
GFP response vs DMSO [1]: 97.8% (inactive) | GFP response vs DMSO [1, 6]: 98.1% | GFP response vs DMSO [1, 7]: 95.9% | GFP response relative to DMSO [2]: 98.9% (inactive) | GFP response relative to DMSO [2, 8]: 99% | GFP response relative to DMSO [2, 9]: 98.4% | GFP response vs DMSO [3]: 103% (inactive) | GFP response, % of DMSO [4]: 102% (inactive) | GFP response, % of DMSO [5]: 100% (inactive) | GFP response, % of DMSO [5, 6]: 99.3% | GFP response, % of DMSO [5, 7]: 98.2%

O=C(N=Nc1c(O)[nH]c2ccccc12)c1ccco1
GFP response vs DMSO [1]: 98.2% (inactive) | GFP response vs DMSO [1, 6]: 98.6% | GFP response vs DMSO [1, 7]: 97.8% | GFP response relative to DMSO [2]: 99.8% (inactive) | GFP response relative to DMSO [2, 8]: 98.2% | GFP response relative to DMSO [2, 9]: 102% | GFP response vs DMSO [3]: 98.8% (inactive) | GFP response, % of DMSO [4]: 100% (inactive) | GFP response, % of DMSO [5]: 103% (inactive) | GFP response, % of DMSO [5, 6]: 102% | GFP response, % of DMSO [5, 7]: 102%

Cc1cc(O)c(C(=O)/C=C/c2ccc(Cl)cc2)c(=O)o1
GFP response vs DMSO [1]: 97.2% (inactive) | GFP response vs DMSO [1, 6]: 101% | GFP response vs DMSO [1, 7]: 95.5% | GFP response relative to DMSO [2]: 180% (active) | GFP response relative to DMSO [2, 8]: 156% | GFP response relative to DMSO [2, 9]: 180% | GFP response vs DMSO [3]: 110% (inactive) | GFP response, % of DMSO [4]: 99.7% (inactive) | GFP response, % of DMSO [5]: 95% (inactive) | GFP response, % of DMSO [5, 6]: 104% | GFP response, % of DMSO [5, 7]: 86.3%

COC(=O)c1ccccc1Sc1ncnc2onc(C)c12
GFP response vs DMSO [1]: 101% (inactive) | GFP response vs DMSO [1, 6]: 100% | GFP response vs DMSO [1, 7]: 101% | GFP response relative to DMSO [2]: 111% (inactive) | GFP response relative to DMSO [2, 8]: 106% | GFP response relative to DMSO [2, 9]: 112% | GFP response vs DMSO [3]: 120% (inactive) | GFP response, % of DMSO [4]: 93.2% (inactive) | GFP response, % of DMSO [5]: 108% (inactive) | GFP response, % of DMSO [5, 6]: 106% | GFP response, % of DMSO [5, 7]: 107%
